{"source": "ChEMBL document CHEMBL3739264", "about": "“Synthesis and bio-evaluation of novel quinolino-stilbene derivatives as potential anticancer agents” (Bioorg Med Chem, 2015)", "key": {"[1]": {"assay": "Cell cycle arrest in human MCF10A cells assessed as accumulation at sub-G1 phase at 6 uM after 24 hrs by flow cytometry analysis relative to control", "type": "functional, cell-based", "conditions": "MCF-10A", "how_it_was_run": "(§1)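 About 1 × 10^6 cells per plate seeded overnight, then treated with compound and harvested at set times. Cells fixed in 75% ethanol at -20°C for 12-24 h and stained 1 h with 100 µg/ml PI, 100 µg/ml RNase A and 0.3% NP-40 in PBS. DNA content measured by flow cytometry; phase fractions compared with sham-treated cells.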"}, "HeLa [2]": {"tested_on": "HeLa", "assay": "Cell cycle arrest in human HeLa cells assessed as accumulation at G0-G1 phase at 6 uM after 24 hrs by flow cytometry analysis relative to control", "type": "functional", "how_it_was_run": "as §1"}, "HeLa [3]": {"tested_on": "HeLa", "assay": "Induction of apoptosis in human HeLa cells assessed as membrane blebbing at 6 uM after 48 hrs by time lapse microscopy analysis", "type": "functional, cell-based", "how_it_was_run": "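Treated HeLa cells were followed by time-lapse microscopy, with images taken at set time points.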"}, "MDA-MB-231": {"tested_on": "MDA-MB-231", "assay": "Cell cycle arrest in human MDA-MB-231 cells assessed as accumulation at G0-G1 phase at 6 uM after 24 hrs by flow cytometry analysis relative to control", "type": "functional", "how_it_was_run": "as §1"}, "[4]": {"assay": "Cell cycle arrest in human MCF10A cells assessed as accumulation at sub-G1 phase at 6 uM after 48 hrs by flow cytometry analysis relative to control", "type": "functional, cell-based", "conditions": "MCF-10A", "how_it_was_run": "as §1"}}, "note": "The source made the active and inactive calls. No cut-off for these calls is given here.", "data": [{"smiles": "FC(F)(F)c1cccc(/C=C\\c2cc3ccccc3nc2Cl)c1", "values": [{"measurement": "Activity", "setting": "[1]", "result": 7.3, "unit": "%"}, {"measurement": "Activity", "setting": "HeLa [2]", "result": 16.2, "unit": "%"}, {"measurement": "Activity", "setting": "HeLa [3]", "result": "Active"}, {"measurement": "Activity", "setting": "MDA-MB-231", "result": 34, "unit": "%"}, {"measurement": "Activity", "setting": "[4]", "result": 12.9, "unit": "%"}]}]}
